Broadly, the IC50 is the concentration that inhibits the measured activity by half. Usually inhibition stands for the relative decrease from the control value, in per cent.

The target in data set [1] is T1, Heat shock protein 75 kDa, mitochondrial (Homo sapiens, UniProt Q12931).
T1 sequence (Q12931 whole entry): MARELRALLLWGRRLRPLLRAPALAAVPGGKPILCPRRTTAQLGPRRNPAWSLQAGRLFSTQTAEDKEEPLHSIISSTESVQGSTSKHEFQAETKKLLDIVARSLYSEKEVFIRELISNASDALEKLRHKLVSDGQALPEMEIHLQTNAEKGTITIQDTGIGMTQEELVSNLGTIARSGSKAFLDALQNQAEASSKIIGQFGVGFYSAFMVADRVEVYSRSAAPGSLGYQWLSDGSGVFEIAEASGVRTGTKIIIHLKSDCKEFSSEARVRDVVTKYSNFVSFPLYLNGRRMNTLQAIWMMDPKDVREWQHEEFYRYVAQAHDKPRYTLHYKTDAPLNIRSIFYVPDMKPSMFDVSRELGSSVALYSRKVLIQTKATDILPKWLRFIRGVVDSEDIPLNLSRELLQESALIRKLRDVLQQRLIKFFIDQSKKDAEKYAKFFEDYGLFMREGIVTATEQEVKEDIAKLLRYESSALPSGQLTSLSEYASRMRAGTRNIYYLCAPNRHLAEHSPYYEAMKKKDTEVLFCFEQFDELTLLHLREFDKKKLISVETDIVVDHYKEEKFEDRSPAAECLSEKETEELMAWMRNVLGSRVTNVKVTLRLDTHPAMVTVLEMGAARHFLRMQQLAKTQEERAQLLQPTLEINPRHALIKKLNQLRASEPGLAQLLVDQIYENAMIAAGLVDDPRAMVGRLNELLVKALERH
Briefly: Displacement of PU-FITC3 from recombinant TRAP-1 (unknown origin) after 24 hrs by fluorescence polarization assay. Background: Polarisation of emitted light reports the rotation of a fluorescent probe.

Data set [2] concerns the target Heat shock protein HSP 90-alpha (Homo sapiens, UniProt P07900). Description: Displacement of Cy3B-GM from recombinant Hsp90alpha (unknown origin) after 24 hrs by fluorescence polarization assay.
In the next data set the target is Endoplasmin (Canis lupus familiaris, UniProt P41148). Briefly: Displacement of Cy3B-GM from recombinant Grp94 (unknown origin) after 24 hrs by fluorescence polarization assay.
Endoplasmin, sequence (P41148 whole entry): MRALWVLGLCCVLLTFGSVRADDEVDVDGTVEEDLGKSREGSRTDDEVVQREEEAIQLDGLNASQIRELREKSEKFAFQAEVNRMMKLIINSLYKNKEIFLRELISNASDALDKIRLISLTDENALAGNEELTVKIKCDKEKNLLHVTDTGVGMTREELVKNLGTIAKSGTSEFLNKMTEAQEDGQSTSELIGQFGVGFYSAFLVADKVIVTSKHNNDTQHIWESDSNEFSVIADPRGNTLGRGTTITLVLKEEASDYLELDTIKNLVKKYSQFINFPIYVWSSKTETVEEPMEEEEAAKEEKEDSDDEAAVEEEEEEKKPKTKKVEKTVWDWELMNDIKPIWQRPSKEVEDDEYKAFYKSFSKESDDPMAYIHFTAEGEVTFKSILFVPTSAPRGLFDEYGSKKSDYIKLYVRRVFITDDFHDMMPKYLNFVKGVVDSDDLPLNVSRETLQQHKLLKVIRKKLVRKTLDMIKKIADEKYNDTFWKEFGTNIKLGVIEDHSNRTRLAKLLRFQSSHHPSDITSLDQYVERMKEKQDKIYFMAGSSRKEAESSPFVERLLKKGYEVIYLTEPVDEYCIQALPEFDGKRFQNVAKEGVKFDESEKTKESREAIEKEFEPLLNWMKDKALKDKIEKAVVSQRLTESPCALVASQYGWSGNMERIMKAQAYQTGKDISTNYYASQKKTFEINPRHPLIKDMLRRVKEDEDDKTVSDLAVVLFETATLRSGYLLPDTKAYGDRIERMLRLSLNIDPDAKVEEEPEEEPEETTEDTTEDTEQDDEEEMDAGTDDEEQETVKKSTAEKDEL
The target in data set [3] is MAP kinase-interacting serine/threonine-protein kinase 2 (Homo sapiens) (UniProt Q9HBH9). Description: Inhibition of human MKNK2 at 10 uM after 1 hr by qPCR analysis relative to control. A digest of the protocol: (§1)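 Compound tested at 10 μM in a scanEDGE 97 active-site competition binding panel. Incubation was 1 h at room temperature, then washing and elution with non-biotinylated ligand. Bead-bound kinase was quantified by qPCR; values are % inhibition.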
MAP kinase-interacting serine/threonine-protein kinase 2 (Homo sapiens), sequence (Q9HBH9 whole entry, looked up): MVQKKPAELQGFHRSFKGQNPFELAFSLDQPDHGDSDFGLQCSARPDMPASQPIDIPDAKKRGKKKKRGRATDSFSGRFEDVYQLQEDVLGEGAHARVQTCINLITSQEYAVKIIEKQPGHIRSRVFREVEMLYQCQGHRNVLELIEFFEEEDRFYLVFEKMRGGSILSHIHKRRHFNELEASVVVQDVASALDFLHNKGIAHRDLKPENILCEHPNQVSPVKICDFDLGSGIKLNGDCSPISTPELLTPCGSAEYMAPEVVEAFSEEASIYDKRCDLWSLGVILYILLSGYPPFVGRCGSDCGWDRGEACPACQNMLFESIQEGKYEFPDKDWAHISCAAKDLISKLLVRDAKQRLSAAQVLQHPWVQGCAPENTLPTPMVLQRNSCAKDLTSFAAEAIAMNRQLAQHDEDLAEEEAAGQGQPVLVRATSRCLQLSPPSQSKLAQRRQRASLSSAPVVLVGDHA

Data set [4] deals with Rho-associated protein kinase 2 (Homo sapiens) (UniProt O75116). Briefly: Inhibition of human ROCK2 at 10 uM after 1 hr by qPCR analysis relative to control. A digest of the protocol: as §1
Rho-associated protein kinase 2 (Homo sapiens), sequence (O75116 whole entry, looked up): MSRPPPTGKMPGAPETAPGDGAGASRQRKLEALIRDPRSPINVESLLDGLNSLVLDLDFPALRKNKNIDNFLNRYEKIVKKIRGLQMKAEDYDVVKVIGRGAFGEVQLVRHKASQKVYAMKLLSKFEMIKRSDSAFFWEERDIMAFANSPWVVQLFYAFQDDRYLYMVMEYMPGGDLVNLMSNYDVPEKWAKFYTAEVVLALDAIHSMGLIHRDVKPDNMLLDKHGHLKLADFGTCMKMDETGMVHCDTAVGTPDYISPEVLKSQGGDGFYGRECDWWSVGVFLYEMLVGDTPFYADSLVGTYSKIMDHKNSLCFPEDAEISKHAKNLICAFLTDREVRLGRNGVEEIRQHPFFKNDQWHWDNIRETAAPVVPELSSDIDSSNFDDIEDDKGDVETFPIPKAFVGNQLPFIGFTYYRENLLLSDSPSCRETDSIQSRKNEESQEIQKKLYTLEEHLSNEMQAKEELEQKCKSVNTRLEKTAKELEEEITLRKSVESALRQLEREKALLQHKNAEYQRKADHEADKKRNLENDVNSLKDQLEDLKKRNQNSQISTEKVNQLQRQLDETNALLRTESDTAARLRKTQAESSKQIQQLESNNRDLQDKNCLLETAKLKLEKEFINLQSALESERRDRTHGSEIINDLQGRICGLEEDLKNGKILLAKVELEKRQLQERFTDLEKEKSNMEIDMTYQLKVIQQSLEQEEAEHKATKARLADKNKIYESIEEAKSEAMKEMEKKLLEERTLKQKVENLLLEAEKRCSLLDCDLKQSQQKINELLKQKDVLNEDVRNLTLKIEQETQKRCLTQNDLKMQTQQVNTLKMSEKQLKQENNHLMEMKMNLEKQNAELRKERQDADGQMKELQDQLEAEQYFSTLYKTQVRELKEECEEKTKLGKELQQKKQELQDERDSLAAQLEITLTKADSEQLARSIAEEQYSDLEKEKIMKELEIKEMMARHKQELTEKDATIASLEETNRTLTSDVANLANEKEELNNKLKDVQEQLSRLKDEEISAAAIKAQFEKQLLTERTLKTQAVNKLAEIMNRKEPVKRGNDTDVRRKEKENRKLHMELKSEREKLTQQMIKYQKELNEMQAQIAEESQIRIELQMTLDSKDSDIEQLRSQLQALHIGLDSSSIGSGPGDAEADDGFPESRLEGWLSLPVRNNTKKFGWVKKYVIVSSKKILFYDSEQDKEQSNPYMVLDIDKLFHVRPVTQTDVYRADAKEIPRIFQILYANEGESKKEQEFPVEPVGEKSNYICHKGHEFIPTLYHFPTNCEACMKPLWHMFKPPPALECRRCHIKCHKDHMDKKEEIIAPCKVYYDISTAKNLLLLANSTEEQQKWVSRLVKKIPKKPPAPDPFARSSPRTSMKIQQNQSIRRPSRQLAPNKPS
In general terms: In qPCR the cycle at which signal appears reflects the starting amount.

The target of data set [5] is Heat shock protein HSP 90-beta (Homo sapiens, UniProt P08238).
Heat shock protein HSP 90-beta, sequence (P08238 whole entry): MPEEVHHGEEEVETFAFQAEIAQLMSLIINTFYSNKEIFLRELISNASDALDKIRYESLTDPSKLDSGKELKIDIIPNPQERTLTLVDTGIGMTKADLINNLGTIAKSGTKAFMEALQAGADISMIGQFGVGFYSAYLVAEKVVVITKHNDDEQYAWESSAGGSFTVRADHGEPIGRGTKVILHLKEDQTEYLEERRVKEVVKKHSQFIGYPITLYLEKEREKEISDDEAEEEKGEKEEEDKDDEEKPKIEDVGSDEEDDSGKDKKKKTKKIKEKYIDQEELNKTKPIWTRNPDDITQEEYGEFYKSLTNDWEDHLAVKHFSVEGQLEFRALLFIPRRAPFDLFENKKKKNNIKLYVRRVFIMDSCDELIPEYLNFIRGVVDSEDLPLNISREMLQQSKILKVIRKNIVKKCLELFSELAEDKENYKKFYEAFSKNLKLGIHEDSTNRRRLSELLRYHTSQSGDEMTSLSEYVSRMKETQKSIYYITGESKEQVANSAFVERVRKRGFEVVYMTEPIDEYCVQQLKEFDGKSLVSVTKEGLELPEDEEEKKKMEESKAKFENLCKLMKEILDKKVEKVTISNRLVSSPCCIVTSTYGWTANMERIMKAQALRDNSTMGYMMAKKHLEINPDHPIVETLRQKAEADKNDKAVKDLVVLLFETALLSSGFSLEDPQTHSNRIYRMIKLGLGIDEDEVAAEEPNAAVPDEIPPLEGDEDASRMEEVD
Data set [6] concerns the target Heat shock protein HSP90 (Homo sapiens) (UniProt P07900+P08238). Briefly: Inhibition of HSP90 in human SKBR3 cells assessed as induction of HSP70 activity at 100 uM after 24 hrs by Western blot analysis. It counts as cell-based. The following applies: SK-BR-3. A digest of the protocol:
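SKBr3 cells (McCoy's 5A, 10% FBS, 1% Pen/Strep, 37 °C, CO2) treated 24 h with DMSO vehicle or compound. Cells lysed in RIPA with protease inhibitors; protein measured by BCA. Lysate (5−50 μg) run on SDS−PAGE, blotted to nitrocellulose, probed for Hsp70 (1:2500) and β-actin. HRP secondary, ECL detection, densitometry; triplicate experiments.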
In general terms: A western blot detects proteins with antibodies after separation by electrophoresis.

Data set [7] is described as follows: Cytotoxicity against human SKBR3 cells assessed as cell viability at 100 uM after 72 hrs by CellTiter-Glo assay. The following applies: sk-br-3, 72 h. In kind it is cell-based. In a few lines:
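SKBr3 cells were grown in McCoy's 5A with 10% FBS and Pen/Strep at 37 °C. They were exposed 72 h to vehicle or compound in quadruplicate wells. Viability was read by CellTiter-Glo luminescence (ATP content), with mean ± error, n = 4.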

The species entered for the next data set is Homo sapiens. Briefly: Selectivity ratio of IC50 for recombinant Grp94 (unknown origin) to IC50 for recombinant Hsp90alpha (unknown origin).

Calls of active or inactive are those of the source. No cut-off for these calls is given here.

Turning to `C#CCC(CC)n1c(Sc2ccc(Cl)cc2Cl)nc2c(N)ncnc21` (stereo not drawn), the values for the IC50 (in data set [1]; in [2]; on Endoplasmin) were over 50 µM, over 50 µM and 920 nM, respectively.
For the compound `C#CCCCn1c(Sc2ccc(Cl)cc2Cl)nc2c(N)ncnc21`, the inhibition in [3] came out at 34%; in [4], 32%. For the same compound, the 50% inhibitory concentration (IC50) at Endoplasmin worked out at 120 nM.
`C#CCCCn1c(Sc2ccc(Cl)c(Cl)c2)nc2c(N)ncnc21`: the figures for the IC50 (in [2]; at Endoplasmin) were 1.96 µM and 695 nM, respectively.
For `C#CCCn1c(Sc2cc(Cl)cc(Cl)c2)nc2c(N)ncnc21` the same measures were over 50 µM and 287 nM.
On to `C#CCCCn1c(Cc2ccc(Cl)cc2Cl)nc2c(N)ncnc21`, for which the figures for the concentration for half-maximal inhibition (IC50) (in data set [2]; on Endoplasmin) were over 100 µM and 700 nM, respectively.
In the case of `C#CCCCn1c(Sc2cc(C(F)(F)F)ccc2Cl)nc2c(N)ncnc21`, the figures for the IC50 (in [2]; in [5]; on Endoplasmin) were over 100 µM, over 100 µM and 500 nM, respectively.
`CC(C)NCCCn1c(Sc2ccc(Cl)cc2Cl)nc2c(N)nccc21`: the values for the IC50 (in [1]; in data set [2]; at Endoplasmin) were 14.1 µM, over 50 µM and 3440 nM, respectively.
For the compound `Nc1ncnc2c1nc(Sc1cc(Cl)cc(Cl)c1)n2CCCC(F)(F)F`, the IC50 on Endoplasmin turned out to be 502 nM.
On to `C#CCCCn1c(Oc2ccc(Cl)cc2Cl)nc2c(N)ncnc21`, for which the IC50 in data set [2] is over 100 µM; on Endoplasmin, 500 nM.
Regarding `CC(C)NCCCn1c(Sc2cc3c(cc2N(C)C)OCO3)nc2c(N)ncnc21`, the 50% inhibitory concentration (IC50) in [2] amounted to 0.1 µM; at Endoplasmin, 265 nM.
For `C#CCCCn1c(Sc2cc(Cl)c(Cl)cc2Cl)nc2c(N)ncnc21`, the IC50 at Endoplasmin worked out at 170 nM.
Take `C#CCCCn1c(Sc2cc(Cl)cc(Br)c2)nc2c(N)ncnc21`: the IC50 in data set [2] is over 100 µM; in data set [5], over 100 µM; at Endoplasmin, 240 nM.
Turning to `Nc1ncnc2c1nc(Sc1cc(Cl)cc(Cl)c1)n2Cc1ccccc1`, the IC50 in [2] was over 50 µM; on Endoplasmin, over 5000 nM.
Consider `C#CCCCn1c(Sc2cc(Br)cc(Br)c2)nc2c(N)ncnc21`, for which the 50% inhibitory concentration (IC50) in [2] was over 50 µM; at Endoplasmin it was 290 nM.
Regarding `COC(=O)c1c(O)cc(O)c(Cl)c1CCc1nccn1Cc1ccccc1`, the inhibition entry in data set [6] is “Active”. Further, the Activity result in [7] is “Toxic”.
As to `C#CCC(C)n1c(Sc2ccc(Cl)cc2Cl)nc2c(N)ncnc21` (stereo not drawn), the IC50 is over 50 µM in data set [2] and 5000 nM on Endoplasmin.
With `Nc1ncnc2c1nc(Sc1cc(Cl)cc(Cl)c1)n2CCCCCC(F)(F)F`, the 50% inhibitory concentration (IC50) in [2] is over 50 µM; at Endoplasmin, 1650 nM.
`C#CCCCn1c(S(=O)(=O)c2ccc(Cl)cc2Cl)nc2c(N)ncnc21`: the IC50 on Endoplasmin worked out at 4700 nM.
For the compound `C#CCCCn1c(Sc2ccccc2OC)nc2c(N)ncnc21`, the results for the IC50 (in data set [2]; in data set [5]; on Endoplasmin) were over 100 µM, over 100 µM and 6200 nM, respectively.
As for `C#CCCCn1c(Sc2ccc(OC)cc2)nc2c(N)ncnc21`, at Endoplasmin, the half-inhibitory concentration (IC50) amounted to 1130 nM.
Same read-out and setting: the figure for `C#CCCCn1c(Sc2cc(Cl)ccc2Cl)nc2c(N)ncnc21` is 530 nM.
Consider `CCCC(C)n1c(Sc2ccc(Cl)cc2Cl)nc2c(N)ncnc21` (stereo not drawn), for which the results for the 50% inhibitory concentration (IC50) (in [1]; in data set [2]; at Endoplasmin) were over 50 µM, over 100 µM and 2480 nM, respectively.
For the compound `C#CCCCn1c(Sc2ccc(Br)cc2Cl)nc2c(N)ncnc21`, the IC50 in [2] is over 50 µM; on Endoplasmin it was 390 nM.
With `CC(C)NCCCn1c(Sc2cc3c(cc2I)OCO3)nc2c(N)nccc21`, the IC50 in data set [2] stood at 0.028 µM; on Endoplasmin it was 101 nM. Also, in the data set listed under Homo sapiens, the Ratio IC50 was determined as 4.
Turning to `C#CCCn1c(Sc2ccc(Cl)cc2Cl)nc2c(N)ncnc21`, the figures for the IC50 (in [1]; in data set [2]; on Endoplasmin) were 7.23 µM, over 50 µM and 390 nM, respectively.
On to `C#CCCCn1c(Sc2c(C)cc(C)cc2C)nc2c(N)ncnc21`, for which the values for the IC50 (in data set [2]; in data set [5]; at Endoplasmin) were over 500 µM, over 500 µM and 2100 nM, respectively.
For `C#CCCCn1c(Sc2ccccc2CO)nc2c(N)ncnc21`, the IC50 at Endoplasmin was determined as 29400 nM.
As to `C#CCCCn1c(Sc2cc(C)cc(C)c2)nc2c(N)ncnc21`, the IC50 on Endoplasmin was determined as 11500 nM.
Turning to `CC#CCn1c(Sc2cc(Cl)cc(Cl)c2)nc2c(N)ncnc21`, on Endoplasmin, the IC50 was 5100 nM.
As for `CCCCn1c(Sc2cc(Cl)cc(Cl)c2)nc2c(N)ncnc21`, in data set [2], the IC50 was over 50 µM.
`Nc1ncnc2c1nc(Sc1cc(Cl)cc(Cl)c1)n2CCCCC(F)(F)F`: the IC50 on Endoplasmin stood at 2740 nM.
Turning to `Nc1ncnc2c1nc(Sc1cc(Cl)cc(Cl)c1)n2CCC(F)(F)F`, the IC50 at Endoplasmin turned out to be 560 nM.
With `C#CCC(C)n1c(Sc2cc(Cl)cc(Cl)c2)nc2c(N)ncnc21` (stereo not drawn), the figures for the IC50 (in data set [2]; at Endoplasmin) were over 50 µM and 5800 nM, respectively.
Consider `C#CCCCn1c(Sc2cc(Cl)cc(Cl)c2)nc2c(N)ncnc21`, for which the IC50 in [1] is 83.6 µM; in data set [2], over 500 µM; in data set [5], over 500 µM; on Endoplasmin, 260 nM.
For `C#CCCCCn1c(Sc2cc(Cl)cc(Cl)c2)nc2c(N)ncnc21`, the concentration for half-maximal inhibition (IC50) is over 50 µM in data set [2] and 665 nM at Endoplasmin.
For the compound `Nc1ncnc2c1nc(Sc1cc(Cl)cc(Cl)c1)n2CCc1ccccc1`, the half-maximal inhibitory concentration (IC50) in [2] is over 50 µM; on Endoplasmin, over 2500 nM.
With `C#CCCCn1c(Sc2cc(Cl)nc(Cl)c2)nc2c(N)ncnc21`, the 50% inhibitory concentration (IC50) in data set [1] amounted to 9.6 µM; in [2] it was 8.3 µM; at Endoplasmin it was 1900 nM.
Consider `C#CCCCn1c(C(=O)c2ccc(Cl)cc2Cl)nc2c(N)ncnc21`, for which the IC50 was 4.98 µM in data set [1], over 100 µM in data set [2] and 340 nM on Endoplasmin.
With `CCCC(C)n1c(Sc2cc(Cl)cc(Cl)c2)nc2c(N)ncnc21` (stereo not drawn), the 50% inhibitory concentration (IC50) in [2] is over 50 µM; at Endoplasmin it was 14300 nM.
Consider `C#CCCCn1c(Sc2ccccc2Cl)nc2c(N)ncnc21`, for which the IC50 on Endoplasmin was 350 nM.
For `C#CCCCn1c([S+]([O-])c2ccc(Cl)cc2Cl)nc2c(N)ncnc21` (stereo not drawn), the values for the half-inhibitory concentration (IC50) (in data set [2]; on Endoplasmin) were 24.9 µM and 5400 nM, respectively.
With `C#CCCCn1c(Sc2ccc(Cl)cc2)nc2c(N)ncnc21`, the IC50 at Endoplasmin was determined as 1500 nM.
In the case of `Cc1ccc(Sc2nc3c(N)ncn(CCCNC(C)C)c-3n2)c(C)c1`, the IC50 at Endoplasmin was over 25000 nM.
For `CC(C)NCCCn1c(Sc2cc(Cl)cc(Cl)c2)nc2c(N)nccc21`, the IC50 in data set [1] is 7.2 µM; at Endoplasmin it was 1080 nM.
With `C#CCC(CC)n1c(Sc2cc(Cl)cc(Cl)c2)nc2c(N)ncnc21` (stereo not drawn), the values for the IC50 (in [2]; at Endoplasmin) were over 100 µM and over 5000 nM, respectively.
Regarding `C#CCCCn1c(Sc2ccccc2OC(F)(F)F)nc2c(N)ncnc21`, the IC50 on Endoplasmin came out at 1400 nM.
`C#CCCCn1c(Sc2ccc(Cl)c(Cl)c2Cl)nc2c(N)ncnc21`: the IC50 in data set [1] was 3.6 µM; in [2] it was 16 µM; in [5] it was 39.5 µM; on Endoplasmin, 430 nM.
As for `C#CCCCn1c(Sc2ccc(OC)cc2OC)nc2c(N)ncnc21`, the half-maximal inhibitory concentration (IC50) was over 50 µM in [2], over 50 µM in [5] and 34500 nM at Endoplasmin.

For the origin of these results see ChEMBL document CHEMBL3425404, “Structure-activity relationship in a purine-scaffold compound series with selectivity for the endoplasmic reticulum Hsp90 paralog Grp94” (J Med Chem, 2015).
